Data taken from ChEMBL document CHEMBL1275442, “Pharmacokinetics and tissue distribution of anidulafungin in rats” (Antimicrob Agents Chemother, 2008).

Columns and labels:
Kidney [1] = experiment: Drug level in Long Evans rat kidney assessed as high disposition of radioactivity per gram of tissue at 5 mg/kg, iv administered as single bolus dose measured 72 hrs postdose by autoradiography; assay type: ADME, organism-based; set-up: dose 5 mg/kg, route intravenous; conditions: in vivo
How it was run: (§1)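 Male pigmented Long Evans (HsdBlu:LE) rats, 7.5 weeks old, 202 to 217 g, single iv [¹⁴C]anidulafungin; one rat per sampling time. Euthanized by isoflurane and cardiac-puncture exsanguination. Sagittal whole-body sections quantified by phosphorimaging autoradiography, single samples corrected for section thickness across multiple sections per tissue. Concentrations (μg eq/g drug-derived radioactivity) interpolated from least-squares standard curves per scan.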

Muscle tissue [2] = experiment: AUC (0 to infinity) in F344 rat muscle assessed as total compound-derived radioactivity per gram of tissue at 5 mg/kg, iv administered as single bolus dose […]; assay type: ADME, organism-based; set-up: time infinity, dose 5 mg/kg, route intravenous; conditions: in vivo
How it was run: (§2)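 Same F344 study: single 5 mg/kg IV [¹⁴C]anidulafungin given over about 5 min. Total drug-derived radioactivity (parent plus metabolites) counted by liquid scintillation, in […]. Noncompartmental analysis of the composite mean profile.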

Liver [3] = experiment: AUC (0 to infinity) in F344 rat liver at 5 mg/kg, iv administered as single bolus dose; assay type: ADME, organism-based; set-up: time infinity, dose 5 mg/kg, route intravenous; conditions: in vivo
How it was run: (§3)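 Male F344 rats, 10–11 weeks, 223.6–243.8 g, given one IV dose of [¹⁴C]anidulafungin, 5 mg/kg, over about 5 min. Tissues and blood sampled at 0.083–72 h (n = 3 rats per time). Parent drug measured by HPLC; LLOQ/ULOQ were 20/5,120 ng/ml for plasma and 220/56,320 ng/g for tissue. Noncompartmental parameters taken from the composite mean profile.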

Liver [4] = experiment: AUC (0 to 24 hrs) in F344 rat liver at 5 mg/kg, iv administered as single bolus dose; assay type: ADME, organism-based; set-up: time < 24 hr, dose 5 mg/kg, route intravenous; conditions: in vivo; how it was run: as §3
Cerebrospinal fluid [5] = experiment: Drug level in Long Evans rat cerebrospinal fluid assessed as radioactivity per gram of tissue at 5 mg/kg, iv administered as single bolus dose measured 72 hrs postdose by autoradiography; assay type: ADME, organism-based; set-up: dose 5 mg/kg, route intravenous; conditions: in vivo; how it was run: as §1
Plasma [6] = experiment: Half life in F344 rat plasma assessed as total compound-derived radioactivity at 5 mg/kg, iv administered as single bolus dose […]; assay type: ADME, organism-based; set-up: dose 5 mg/kg, route intravenous; conditions: in vivo
How it was run: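 Male F344 rats, 10 to 11 weeks old and 223.6 to 243.8 g, got one iv dose of [14C]anidulafungin at 5 mg/kg over about 5 min. Blood, CSF, kidney, liver, lung, quadriceps, spleen and skin were sampled predose and at 0.083 to 72 h, 3 rats per time. Total radioactivity (parent plus metabolites) was measured by liquid scintillation counting. Parameters were noncompartmental, from a composite mean profile.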

Zone of skin [7] = experiment: Drug level in Long Evans rat skin assessed as radioactivity per gram of tissue at 5 mg/kg, iv administered as single bolus dose measured 12 hrs postdose by autoradiography; assay type: ADME, organism-based; set-up: dose 5 mg/kg, route intravenous; conditions: in vivo
How it was run: (§4)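 Male pigmented Long Evans (HsdBlu:LE) rats, 7.5 weeks old and 202 to 217 g, got a single iv dose of [14C]anidulafungin at 5 mg/kg. One rat per time point (0.5, 6, 12, 24, 72, 168 h) was euthanised by isoflurane and cardiac-puncture exsanguination. Sagittal whole-body sections were quantified by phosphorimaging. Samples were thickness-corrected, and concentrations (μg eq/g) were interpolated from least-squares standard curves.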

Cerebrospinal fluid [8] = experiment: Drug level in Long Evans rat cerebrospinal fluid assessed as radioactivity per gram of tissue at 5 mg/kg, iv administered as single bolus dose measured 24 hrs postdose by autoradiography; assay type: ADME, organism-based; set-up: dose 5 mg/kg, route intravenous; conditions: in vivo; how it was run: as §1
Plasma [9] = experiment: Cmax in F344 rat plasma assessed as total compound-derived radioactivity per gram of tissue at 5 mg/kg, iv administered as single bolus dose after 5 mins by HPLC method; assay type: ADME, organism-based; set-up: dose 5 mg/kg, route intravenous; conditions: in vivo; how it was run: as §2
Lung [10] = experiment: Drug level in Long Evans rat lung assessed as radioactivity per gram of tissue at 5 mg/kg, iv administered as single bolus dose measured 72 hrs postdose by autoradiography; assay type: ADME, organism-based; set-up: dose 5 mg/kg, route intravenous; conditions: in vivo; how it was run: as §1
[11] = Cmax in F344 rat lung at 5 mg/kg, iv administered as single bolus dose after 5 min by HPLC method; assay type: ADME, organism-based; set-up: dose 5 mg/kg, route intravenous; how it was run: as §3
Liver [12] = experiment: Drug level in Long Evans rat liver assessed as low disposition of radioactivity per gram of tissue at 5 mg/kg, iv administered as single bolus dose measured 6 hrs postdose by autoradiography; assay type: ADME, organism-based; set-up: dose 5 mg/kg, route intravenous; conditions: in vivo; how it was run: as §1
Kidney [13] = experiment: AUC (0 to 24 hrs) in F344 rat kidney assessed as total compound-derived radioactivity per gram of tissue at 5 mg/kg, iv administered as single bolus dose […]; assay type: ADME, organism-based; set-up: time < 24 hr, dose 5 mg/kg, route intravenous; conditions: in vivo; how it was run: as §2
Spleen [14] = experiment: Drug level in Long Evans rat spleen assessed as radioactivity per gram of tissue at 5 mg/kg, iv administered as single bolus dose measured 6 hrs postdose by autoradiography; assay type: ADME, organism-based; set-up: dose 5 mg/kg, route intravenous; conditions: in vivo; how it was run: as §4
Zone of skin [15] = experiment: Cmax in F344 rat skin assessed as total compound-derived radioactivity per gram of tissue at 5 mg/kg, iv administered as single bolus dose […]; assay type: ADME, organism-based; set-up: dose 5 mg/kg, route intravenous; conditions: in vivo; how it was run: as §2
Kidney [16] = experiment: Drug level in Long Evans rat kidney assessed as low disposition of radioactivity per gram of tissue at 5 mg/kg, iv administered as single bolus dose measured 12 hrs postdose by autoradiography; assay type: ADME, organism-based; set-up: dose 5 mg/kg, route intravenous; conditions: in vivo; how it was run: as §1
Blood = experiment: AUC (0 to infinity) in F344 rat blood assessed as total compound-derived radioactivity per gram of tissue at 5 mg/kg, iv administered as single bolus dose […]; assay type: ADME, organism-based; set-up: dose 5 mg/kg, route intravenous, time infinity; conditions: in vivo; how it was run: as §2
[17] = Cmax in F344 rat skin at 5 mg/kg, iv administered as single bolus dose after 30 min by HPLC method; assay type: ADME, organism-based, Zone of skin; set-up: dose 5 mg/kg, route intravenous; how it was run: as §3
Lung [18] = experiment: Drug level in Long Evans rat lung assessed as radioactivity per gram of tissue at 5 mg/kg, iv administered as single bolus dose measured 0.5 hrs postdose by autoradiography; assay type: ADME, organism-based; set-up: dose 5 mg/kg, route intravenous; conditions: in vivo; how it was run: as §1
[19] = Tmax in F344 rat muscle at 5 mg/kg, iv administered as single bolus dose by HPLC method; assay type: ADME, organism-based, Muscle tissue; set-up: dose 5 mg/kg, route intravenous
How it was run: (§5)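 F344 males, 10 to 11 weeks old and 223.6 to 243.8 g, got a single 5 mg/kg iv dose of [14C]anidulafungin over about 5 min. Plasma and tissues were collected predose and at 0.083 to 72 h, n = 3 per time point. Parent drug was quantified by HPLC-UV, with LLOQ/ULOQ of 20/5,120 ng/ml in plasma and 220/56,320 ng/g in tissue. Noncompartmental parameters came from a composite mean concentration-time profile.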

Lung [20] = experiment: Drug level in Long Evans rat lung assessed as radioactivity per gram of tissue at 5 mg/kg, iv administered as single bolus dose measured 168 hrs postdose by autoradiography; assay type: ADME, organism-based; set-up: dose 5 mg/kg, route intravenous; conditions: in vivo; how it was run: as §1
[21] = Tmax in F344 rat liver at 5 mg/kg, iv administered as single bolus dose by HPLC method; assay type: ADME, organism-based; set-up: dose 5 mg/kg, route intravenous; how it was run: as §5
Muscle tissue [22] = experiment: AUC (0 to 24 hrs) in F344 rat muscle assessed as total compound-derived radioactivity per gram of tissue at 5 mg/kg, iv administered as single bolus dose […]; assay type: ADME, organism-based; set-up: time < 24 hr, dose 5 mg/kg, route intravenous; conditions: in vivo; how it was run: as §2
Liver [23] = experiment: Cmax in F344 rat liver assessed as total compound-derived radioactivity per gram of tissue at 5 mg/kg, iv administered as single bolus dose […]; assay type: ADME, organism-based; set-up: dose 5 mg/kg, route intravenous; conditions: in vivo; how it was run: as §2
Cerebrospinal fluid [24] = experiment: AUC (0 to infinity) in F344 rat cerebrospinal fluid assessed as total compound-derived radioactivity per gram of tissue at 5 mg/kg, iv administered as single bolus dose […]; assay type: ADME, organism-based; set-up: time infinity, dose 5 mg/kg, route intravenous; conditions: in vivo; how it was run: as §2
Spleen [25] = experiment: AUC (0 to 24 hrs) in F344 rat spleen assessed as total compound-derived radioactivity per gram of tissue at 5 mg/kg, iv administered as single bolus dose […]; assay type: ADME, organism-based; set-up: time < 24 hr, dose 5 mg/kg, route intravenous; conditions: in vivo; how it was run: as §2

Structure (SMILES): CCCCCOc1ccc(-c2ccc(-c3ccc([14C](=O)N[C@H]4C[C@@H](O)[C@@H](O)NC(=O)[C@@H]5[C@@H](O)[C@@H](C)CN5C(=O)[C@H]([C@@H](C)O)NC(=O)[C@H]([C@H](O)[C@@H](O)c5ccc(O)cc5)NC(=O)[C@@H]5C[C@@H](O)CN5C(=O)[C@H]([C@@H](C)O)NC4=O)cc3)cc2)cc1 [14C-ANIDULAFUNGIN]
- Drug uptake (Kidney [1]): 7.32 ugequiv
- AUC (Muscle tissue [2]): 139.22 ugequiv.hr/g
- AUC (Liver [3]): 767.22 µg·h/g
- AUC (Liver [4]): 586.44 µg·h/g
- Drug uptake (Cerebrospinal fluid [5]): 3.37 ugequiv
- t1/2 (Plasma [6]): 37.4 h
- Drug uptake (Zone of skin [7]): 5.34 ugequiv
- Drug uptake (Cerebrospinal fluid [8]): 8.92 ugequiv
- Cmax (Plasma [9]): 7.57 ugequiv/g
- Drug uptake (Lung [10]): 4.24 ugequiv
- Cmax [11]: 31100 ng/g
- Drug uptake (Liver [12]): 17.68 ugequiv
- AUC (Kidney [13]): 920.18 ugequiv.hr/g
- Drug uptake (Spleen [14]): 22.15 ugequiv
- Cmax (Zone of skin [15]): 5.4 ugequiv/g
- Drug uptake (Kidney [16]): 7.54 ugequiv
- AUC (Blood): 243.62 ugequiv.hr/g
- Cmax [17]: 4020 ng/g
- Drug uptake (Lung [18]): 22.31 ugequiv
- Tmax [19]: 30 min
- Drug uptake (Lung [20]): 0.96 ugequiv
- Tmax [21]: 4.98 min
- AUC (Muscle tissue [22]): 102.96 ugequiv.hr/g
- Cmax (Liver [23]): 24.28 ugequiv/g
- AUC (Cerebrospinal fluid [24]): 0.95 ugequiv.hr/g
- AUC (Spleen [25]): 822.61 ugequiv.hr/g
